The values below come from ChEMBL document CHEMBL1221400, “Synthesis, antimalarial activity, and cellular toxicity of new arylpyrrolylaminoquinolines” (Bioorg Med Chem, 2010).

Each structure is given as a SMILES string. Some results are limits rather than exact numbers.

The nature of series [1]: Cytotoxicity against human K562 cells after 72 hrs by MTT assay. The series is classed as cell-based. The gist of the method: (§1)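 Cells were exposed to serial dilutions of compound for 72 h at 37 °C in 5% CO2. MTT was then added for another 3 h, and formazan was dissolved in SDS/DMF lysing buffer at pH 4.7. Absorbance was read at 550 nm against a 650 nm reference. […] Media: HMEC-1 in MCDB 131 with 10% FCS, EGF and hydrocortisone; K562 and WEHI 13 in RPMI 1640 with 10% FCS; HDF in DMEM with 10% FCS.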
(Tetrazolium assays rely on reduction of a dye to a coloured formazan, in cell work by metabolically active cells.)

For series [2], the system named is Plasmodium falciparum. Nature of the series: Ratio of chloroquine IC50 to compound IC50 for chloroquine-resistant Plasmodium falciparum W2.
Series [3] in a line: Cytotoxicity against mouse WEHI13 cells after 72 hrs by MTT assay. Format: cell-based. The gist of the method:
as §1

Series [4] relates to Plasmodium falciparum. Nature of the series: Ratio of chloroquine IC50 to compound IC50 for chloroquine-sensitive Plasmodium falciparum D10.
A short description of series [5]: Cytotoxicity against HMEC1 cells after 72 hrs by MTT assay. The series is classed as cell-based, HMEC-1. The conditions noted are these: human. An outline of the steps:
as §1

In series [6] the test system is Plasmodium falciparum. Nature of the series: Antimalarial activity against chloroquine-resistant Plasmodium falciparum W2 infected in human A+ erythrocytes after 72 hrs by parasite LDH assay. The settings on record: W2, 72 h. Format: functional, organism-based. The gist of the method: (§2)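 P. falciparum (D10 CQ-sensitive; W2 CQ-resistant) kept at 5% hematocrit in human A+ red cells in RPMI 1640 with 1% AlbuMax, hypoxanthine, 20 mM Hepes and glutamine, at 37 °C under 1% O2/5% CO2/94% N2. Asynchronous cultures (1–1.5% parasitaemia, 1% final hematocrit) were exposed to serial dilutions (final DMSO <1%) for 72 h. pLDH activity was read at OD650. IC50 given as mean ± SD of ≥3 experiments run in duplicate.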

Series [7] deals with Plasmodium falciparum. Nature of the series: Antimalarial activity against chloroquine-sensitive Plasmodium falciparum D10 infected in human A+ RBC after 72 hrs by parasite LDH assay. The series is classed as functional, organism-based. The conditions noted are these: D10, 72 h. An outline of the steps:
as §2

The test system of series [8] is Plasmodium falciparum. The series is described as follows: Ratio of IC50 for chloroquine-resistant Plasmodium falciparum W2 to IC50 for chloroquine-sensitive Plasmodium falciparum D10.
A short description of series [9]: Lipid accumulation ratio of the compound at pH 7.4. The series is classed as physicochemical.
Series [10] is described as follows: Distribution coefficient, log D of the compound at pH 7.4. The series is classed as physicochemical. The settings on record: octanol/water.
A short description of series [11]: Octanol-water partition coefficient, log P of the compound. Format: physicochemical.
A short description of series [12]: Vacuolar accumulation ratio of the compound at pH 5.2. The series is classed as ADME.
Series [13] in a line: Cytotoxicity against HDF after 72 hrs by MTT assay. The conditions noted are these: human. The series is classed as cell-based. An outline of the steps: as §1
Series [14] can be described thus: Inhibition of beta-hematin formation assessed as molar equivalents by BHIA assay relative to hemin. Format: functional.

Turning to `CCN(CC)Cc1cc(-c2ccc(F)cc2)n(Nc2ccnc3cc(Cl)ccc23)c1C`, the CC50 at 72 h stood at 2360 nM in series [1], 3020 nM in series [3] and 18600 nM in series [5]. The “Ratio IC50” value was determined as 5 in [2], 0.5 in series [4] and 1.3 in series [8]. Moreover, the IC50 was determined as 79.8 nM in [6] and 61.6 nM in series [7].

On to `Cc1c(CN2CCCC2)cc(-c2ccc(F)cc2)n1Nc1ccnc2cc(Cl)ccc12`, for which the figures for the CC50 at 72 h in series [1], in series [3] and in series [5] were 1660 nM, 2710 nM and 10100 nM, respectively. Further, the Ratio is listed as 2818.4 in series [9] and 1548.8 in [12]. Also, the figures for the “Ratio IC50” value in [2], in series [4] and in series [8] were 5.7, 0.8 and 2.4, respectively. In addition, the IC50 in series [6] turned out to be 78.1 nM; in series [7], 32.6 nM. In addition, in [10], the pH-dependent lipophilicity (logD) was 3.45. In addition, the log partition coefficient (logP) in series [11] is 4.86.

For `Cc1c(CN2CCCC2)cc(-c2ccc(C(F)(F)F)cc2)n1Nc1ccnc2cc(Cl)ccc12`, the half-maximal cytotoxic concentration (CC50) at 72 h in series [1] was determined as 1220 nM; in [3] it was 2680 nM; in series [5], 4700 nM. In addition, the results for the Ratio in series [9] and in series [12] were 52480.8 and 912, respectively. Moreover, the “Ratio IC50” value in series [2] was 6.7; in series [4] it was 0.5; in series [8] it was 1. Besides, the figures for the IC50 in [6] and in series [7] were 59 nM and 58 nM, respectively. The molecule further showed a logD in series [10] of 4.72. In series [11], this molecule came in with a logP of 5.28.

Take `CCN(CC)Cc1cc(-c2ccc(C)cc2)n(Nc2ccnc3cc(Cl)ccc23)c1C`: the “Ratio IC50” value is 6.4 in series [2], 0.6 in series [4] and 1.7 in series [8]. In addition, the half-maximal cytotoxic concentration (CC50) at 72 h was 3650 nM in series [3], 7050 nM in series [5] and 10300 nM in [13]. Also, the figures for the IC50 in [6] and in [7] were 55.4 nM and 32.7 nM, respectively.

As to `Cc1ccc(-c2cc(CN3CCCC3)c(C)n2Nc2ccnc3cc(Cl)ccc23)cc1`, the IC50 in series [14] was 0.45 equivalents; in series [6], 65.8 nM; in series [7] it was 30.7 nM. Further, the results for the Ratio in [9] and in [12] were 8128.3 and 1862.1, respectively. The entries for the “Ratio IC50” value in series [2], in series [4] and in [8] were 5.4, 0.6 and 2.1, respectively. Further, the CC50 at 72 h came out at 4480 nM in [3], 7150 nM in series [5] and 13200 nM in [13]. In [10], this molecule gave a log distribution coefficient (logD) of 3.91. The molecule further came in with a logP in series [11] of 5.19.

With `CCN(CC)Cc1cc(-c2ccc(N)cc2)n(Nc2ccnc3cc(Cl)ccc23)c1C`, the figures for the “Ratio IC50” value in series [2], in series [4] and in series [8] were 0.9, 0.5 and 5.8, respectively. For the same molecule, the figures for the IC50 in [6] and in series [7] were 313 nM and 53.4 nM, respectively.

In the case of `Cc1c(CN2CCCC2)cc(-c2ccc(N)cc2)n1Nc1ccnc2cc(Cl)ccc12`, the Ratio in [9] stood at 107.1; in series [12], 16982.4. Besides, the “Ratio IC50” value in series [2] stood at 0.5; in series [4] it was 0.5; in series [8] it was 10.6. Moreover, the IC50 in series [6] was 455 nM; in series [7], 43.1 nM. The same molecule registered a logD in series [10] of 2.03. Further, the log partition coefficient (logP) in series [11] is 4.38.

Take `CCN(CC)Cc1cc(-c2ccc(Cl)cc2)n(CCCNc2ccnc3cc(Cl)ccc23)c1C`: the “Ratio IC50” value in [2] amounted to 2.3; in series [4] it was 0.7; in [8], 6.9. In addition, the IC50 in series [6] was determined as 180 nM; in [7], 26 nM.

Regarding `Cc1c(CN2CCCC2)cc(-c2ccc(Cl)cc2)n1CCCNc1ccnc2cc(Cl)ccc12`, the IC50 in [14] came to 0.82 equivalents; in series [6], 243 nM; in series [7], 22.7 nM. The Ratio is 223.9 in series [9] and 24547.1 in [12]. In addition, the figures for the “Ratio IC50” value in series [2], in series [4] and in [8] were 1.7, 0.8 and 10.7, respectively. In series [10], this molecule gave a logD of 2.35. Further, the log partition coefficient (logP) in series [11] turned out to be 4.38.

In the case of `Cc1c(CN2CCCC2)cc(-c2ccc(Cl)cc2)n1Nc1ccnc2cc(Cl)ccc12`, the IC50 in series [14] came out at 0.36 equivalents. Further, the Ratio is 11481.5 in [9] and 1513.6 in series [12]. The CC50 at 72 h was determined as 2060 nM in series [3] and 7180 nM in series [5]. Besides, in series [10], the logD was found to be 4.06. Moreover, the lipophilicity (logP) in [11] was found to be 5.17. Besides, in [8], the “Ratio IC50” value worked out at 1.6.

Consider `Cc1c(CN2CCCC2)cc(-c2ccccc2)n1Nc1ccnc2cc(Cl)ccc12`, for which, in [14], the IC50 worked out at 0.54 equivalents. Moreover, the CC50 at 72 h in series [1] is 2920 nM; in [3], 3880 nM; in series [5] it was 12900 nM. The Ratio in [9] was determined as 1905.5; in [12] it was 1698.2. In [10], this molecule displayed a logD of 3.28. Moreover, in series [11], the logP turned out to be 4.6. In addition, in series [8], the “Ratio IC50” value was found to be 3.3.

`CCN(CC)Cc1cc(-c2ccccc2)n(Nc2ccnc3cc(Cl)ccc23)c1C`: the CC50 at 72 h in [1] came to 3620 nM; in series [3], 4380 nM; in series [5], 16700 nM. The “Ratio IC50” value in series [8] stood at 1.4.

For `CCN(CC)Cc1cc(-c2ccc(Cl)cc2)n(Nc2ccnc3cc(Cl)ccc23)c1C`, the figures for the CC50 at 72 h in series [3] and in series [5] were 1450 nM and 5810 nM, respectively. The “Ratio IC50” value in series [8] came out at 1.6.

Turning to `CCN(CC)CCCC(C)Nc1ccnc2cc(Cl)ccc12` (stereo unspecified) [CHLOROQUINE], the IC50 in series [14] amounted to 1.27 equivalents. Besides, the cytotoxic concentration (CC50) at 72 h was greater than 25000 nM in [1], greater than 38000 nM in series [3], greater than 32000 nM in series [5] and greater than 38000 nM in [13].

One may read the CC50 as the concentration that lowers cell viability or growth by half. As a reminder, the logD is the decadic logarithm of the distribution of all forms, ionised or not, between an organic phase and buffer at a given pH. Lower therefore signals a more hydrophilic compound. One may read the logP as the decadic logarithm of the partition coefficient of the neutral form, usually between octanol and water. A higher logP goes with a more lipophilic compound.
